# Reference: ChEMBL document CHEMBL4004831, “Naphthalene diimide-polyamine hybrids as antiproliferative agents: Focus on the architecture of the polyamine chains” (Eur J Med Chem, 2017)
# How the values were obtained:
# [1] = tested on: UO-31; assay: Growth inhibition of human UO31 cells incubated for 48 hrs by sulforhodamine B assay; assay type: functional; settings: UO-31, 48 h
# [2] = tested on: TK-10; assay: Growth inhibition of human TK10 cells incubated for 48 hrs by sulforhodamine B assay; assay type: functional; settings: TK-10, 48 h
# [3] = tested on: Malme-3M; assay: Growth inhibition of human MALME-3M cells incubated for 48 hrs by sulforhodamine B assay; assay type: functional
# [4] = tested on: NCI-H226; assay: Growth inhibition of human NCI-H226 cells incubated for 48 hrs by sulforhodamine B assay; assay type: functional; settings: NCI-H226, 48 h
# [5] = tested on: OVCAR-5; assay: Growth inhibition of human OVCAR5 cells incubated for 48 hrs by sulforhodamine B assay; assay type: functional; settings: OVCAR-5, 48 h
# [6] = tested on: OVCAR-4; assay: Growth inhibition of human OVCAR4 cells incubated for 48 hrs by sulforhodamine B assay; assay type: functional; settings: OVCAR-4, 48 h
# [7] = tested on: SK-MEL-2; assay: Growth inhibition of human SK-MEL-2 cells incubated for 48 hrs by sulforhodamine B assay; assay type: functional; settings: SK-MEL-2, 48 h
# [8] = tested on: SK-MEL-5; assay: Growth inhibition of human SK-MEL-5 cells incubated for 48 hrs by sulforhodamine B assay; assay type: functional; settings: SK-MEL-5, 48 h
# [9] = tested on: K562; assay: Growth inhibition of human K562 cells incubated for 48 hrs by sulforhodamine B assay; assay type: functional; settings: K562, 48 h
# [10] = tested on: KM12; assay: Growth inhibition of human KM12 cells incubated for 48 hrs by sulforhodamine B assay; assay type: functional; settings: KM12, 48 h
# [11] = tested on: SF-268; assay: Growth inhibition of human SF268 cells incubated for 48 hrs by sulforhodamine B assay; assay type: functional; settings: SF-268, 48 h
# [12] = tested on: NCI-H522; assay: Growth inhibition of human NCI-H522 cells incubated for 48 hrs by sulforhodamine B assay; assay type: functional; settings: NCI-H522, 48 h
# [13] = tested on: EKVX; assay: Growth inhibition of human EKVX cells incubated for 48 hrs by sulforhodamine B assay; assay type: functional
# [14] = tested on: 786-0; assay: Growth inhibition of human 786-0 cells incubated for 48 hrs by sulforhodamine B assay; assay type: functional; settings: 786-0, 48 h
# [15] = tested on: ACHN; assay: Growth inhibition of human ACHN cells incubated for 48 hrs by sulforhodamine B assay; assay type: functional
# [16] = tested on: SN12C; assay: Growth inhibition of human SN12C cells incubated for 48 hrs by sulforhodamine B assay; assay type: functional
# [17] = tested on: OVCAR-3; assay: Growth inhibition of human OVCAR3 cells incubated for 48 hrs by sulforhodamine B assay; assay type: functional; settings: OVCAR-3, 48 h
# [18] = tested on: HCT-116; assay: Growth inhibition of human HCT116 cells incubated for 48 hrs by sulforhodamine B assay; assay type: functional; settings: HCT-116, 48 h
# [19] = tested on: M14; assay: Growth inhibition of human M14 cells incubated for 48 hrs by sulforhodamine B assay; assay type: functional; settings: M14, 48 h
# [20] = tested on: MDA-MB-468; assay: Growth inhibition of human MDA-MB-468 cells incubated for 48 hrs by sulforhodamine B assay; assay type: functional; settings: MDA-MB-468, 48 h
# [21] = tested on: IGROV-1; assay: Growth inhibition of human IGROV1 cells incubated for 48 hrs by sulforhodamine B assay; assay type: functional; settings: IGROV-1, 48 h
# [22] = tested on: HL-60; assay: Growth inhibition of human HL60 cells incubated for 48 hrs by sulforhodamine B assay; assay type: functional; settings: HL-60, 48 h
# [23] = tested on: NCI/ADR-RES; assay: Growth inhibition of human NCI-ADR-RES cells incubated for 48 hrs by sulforhodamine B assay; assay type: functional
# [24] = tested on: BT-549; assay: Growth inhibition of human BT549 cells incubated for 48 hrs by sulforhodamine B assay; assay type: functional; settings: BT-549, 48 h
# [25] = tested on: HCT-15; assay: Growth inhibition of human HCT15 cells incubated for 48 hrs by sulforhodamine B assay; assay type: functional; settings: HCT-15, 48 h
# [26] = tested on: Hs-578T; assay: Growth inhibition of human Hs 578T cells incubated for 48 hrs by sulforhodamine B assay; assay type: functional
# [27] = tested on: LOX IMVI; assay: Growth inhibition of human LOXIMVI cells incubated for 48 hrs by sulforhodamine B assay; assay type: functional
# [28] = tested on: NCI-H460; assay: Growth inhibition of human NCI-H460 cells incubated for 48 hrs by sulforhodamine B assay; assay type: functional; settings: NCI-H460, 48 h
# [29] = tested on: CAKI-1; assay: Growth inhibition of human Caki1 cells incubated for 48 hrs by sulforhodamine B assay; assay type: functional; settings: CAKI-1, 48 h
# [30] = tested on: A549; assay: Growth inhibition of human A549/ATCC cells incubated for 48 hrs by sulforhodamine B assay; assay type: functional; settings: A549, 48 h
# [31] = tested on: UACC-62; assay: Growth inhibition of human UACC62 cells incubated for 48 hrs by sulforhodamine B assay; assay type: functional; settings: UACC-62, 48 h
# [32] = tested on: CCRF-CEM; assay: Growth inhibition of human CCRF-CEM cells incubated for 48 hrs by sulforhodamine B assay; assay type: functional
# [33] = tested on: RPMI-8226; assay: Growth inhibition of human RPMI8226 cells incubated for 48 hrs by sulforhodamine B assay; assay type: functional; settings: RPMI-8226, 48 h
# [34] = tested on: SW-620; assay: Growth inhibition of human SW620 cells incubated for 48 hrs by sulforhodamine B assay; assay type: functional; settings: SW-620, 48 h
# [35] = tested on: SNB-19; assay: Growth inhibition of human SNB19 cells incubated for 48 hrs by sulforhodamine B assay; assay type: functional; settings: SNB-19, 48 h
# [36] = Stabilization of 5'Dabcyl/3'FAM labeled duplex DNA (unknown origin) assessed as increase in melting temperature at 2.5 uM pretreated for 5 mins at 30 degreeC followed by 5 mins incubation at 95 degreeC by fluorescence assay
# Summary of the method: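 FRET melting in LiP buffer (10 mM LiOH, 50 mM KCl, pH 7.0 with H3PO4), ex 488 nm, em 520 nm. Samples were held 5 min at 30 °C, heated at 1 °C/min to 95 °C, held 5 min, then re-annealed. Tm came from first derivatives; ΔTm = shift with ligand at 2.5; at least three runs.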
# [37] = tested on: SR; assay: Growth inhibition of human SR cells incubated for 48 hrs by sulforhodamine B assay; assay type: functional
# [38] = tested on: SNB-75; assay: Growth inhibition of human SNB75 cells incubated for 48 hrs by sulforhodamine B assay; assay type: functional; settings: SNB-75, 48 h
# [39] = tested on: SK-OV-3; assay: Growth inhibition of human SKOV3 cells incubated for 48 hrs by sulforhodamine B assay; assay type: functional; settings: SK-OV-3, 48 h
# [40] = tested on: MDA-MB-435; assay: Growth inhibition of human MDA-MB-435 cells incubated for 48 hrs by sulforhodamine B assay; assay type: functional; settings: MDA-MB-435, 48 h
# [41] = tested on: PC-3; assay: Growth inhibition of human PC3 cells incubated for 48 hrs by sulforhodamine B assay; assay type: functional; settings: PC-3, 48 h
# [42] = tested on: HOP-62; assay: Growth inhibition of human HOP62 cells incubated for 48 hrs by sulforhodamine B assay; assay type: functional; settings: HOP-62, 48 h
# [43] = tested on: HT-29; assay: Growth inhibition of human HT-29 cells incubated for 48 hrs by sulforhodamine B assay; assay type: functional; settings: HT-29, 48 h
# [44] = tested on: SK-MEL-28; assay: Growth inhibition of human SK-MEL-28 cells incubated for 48 hrs by sulforhodamine B assay; assay type: functional; settings: SK-MEL-28, 48 h
# [45] = tested on: MDA-MB-231; assay: Growth inhibition of human MDA-MB-231 cells incubated for 48 hrs by sulforhodamine B assay; assay type: functional; settings: MDA-MB-231, 48 h
smiles,measurement,setting,value
COc1ccccc1CNCCCN1C(=O)c2ccc3c4c(ccc(c24)C1=O)C(=O)N(CCCCNCCCN)C3=O,GI50,[1],3520 nM
same,GI50,[2],2620 nM
same,GI50,[3],984 nM
same,GI50,[4],2260 nM
same,GI50,[5],3050 nM
same,GI50,[6],713 nM
same,GI50,[7],1090 nM
same,GI50,[8],730 nM
same,GI50,[9],1900 nM
same,GI50,[10],2550 nM
same,GI50,[11],1660 nM
same,GI50,[12],1460 nM
same,GI50,[13],2060 nM
same,GI50,[14],2280 nM
same,GI50,[15],3720 nM
same,GI50,[16],947 nM
same,GI50,[17],338 nM
same,GI50,[18],742 nM
same,GI50,[19],1900 nM
same,GI50,[20],284 nM
same,GI50,[21],1440 nM
same,GI50,[22],1060 nM
same,GI50,[23],5990 nM
same,GI50,[24],2230 nM
same,GI50,[25],4460 nM
same,GI50,[26],2300 nM
same,GI50,[27],1030 nM
same,GI50,[28],767 nM
same,GI50,[29],13200 nM
same,GI50,[30],1580 nM
same,GI50,[31],1100 nM
same,GI50,[32],700 nM
same,GI50,[33],1950 nM
same,GI50,[34],641 nM
same,GI50,[35],1320 nM
same,ΔTm,[36],9.1 °C
same,GI50,[37],38 nM
same,GI50,[38],16700 nM
same,GI50,[39],4030 nM
same,GI50,[40],960 nM
same,GI50,[41],2300 nM
same,GI50,[42],2980 nM
same,GI50,[43],998 nM
same,GI50,[44],1630 nM
same,GI50,[45],2680 nM
COc1ccccc1CNCCCN1C(=O)c2ccc3c4c(ccc(c24)C1=O)C(=O)N(CCCNCCCN)C3=O,GI50,[1],745 nM
same,GI50,[2],1610 nM
same,GI50,[3],393 nM
same,GI50,[4],746 nM
same,GI50,[5],1410 nM
same,GI50,[6],873 nM
same,GI50,[7],907 nM
same,GI50,[8],484 nM
same,GI50,[9],264 nM
same,GI50,[10],705 nM
same,GI50,[11],410 nM
same,GI50,[12],572 nM
same,GI50,[13],1020 nM
same,GI50,[14],715 nM
same,GI50,[15],529 nM
same,GI50,[16],538 nM
same,GI50,[17],332 nM
same,GI50,[18],135 nM
same,GI50,[19],992 nM
same,GI50,[20],246 nM
same,GI50,[21],275 nM
same,GI50,[22],812 nM
same,GI50,[23],1160 nM
same,GI50,[24],1440 nM
same,GI50,[25],887 nM
same,GI50,[26],1220 nM
same,GI50,[27],302 nM
same,GI50,[28],154 nM
same,GI50,[29],828 nM
same,GI50,[30],148 nM
same,GI50,[31],655 nM
same,GI50,[32],193 nM
same,GI50,[33],612 nM
same,GI50,[34],109 nM
same,GI50,[35],702 nM
same,ΔTm,[36],7 °C
same,GI50,[37],28 nM
same,GI50,[38],1300 nM
same,GI50,[39],1040 nM
same,GI50,[40],570 nM
same,GI50,[41],477 nM
same,GI50,[42],466 nM
same,GI50,[43],160 nM
same,GI50,[44],753 nM
same,GI50,[45],1420 nM
COc1ccccc1CNCCCN1C(=O)c2ccc3c4c(ccc(c24)C1=O)C(=O)N(CCCNCCCCNCCCN)C3=O,GI50,[1],2680 nM
same,GI50,[2],422 nM
same,GI50,[3],241 nM
same,GI50,[4],928 nM
same,GI50,[5],2030 nM
same,GI50,[6],160 nM
same,GI50,[7],229 nM
same,GI50,[8],156 nM
same,GI50,[9],301 nM
same,GI50,[10],340 nM
same,GI50,[11],338 nM
same,GI50,[12],180 nM
same,GI50,[13],1400 nM
same,GI50,[14],1170 nM
same,GI50,[15],747 nM
same,GI50,[16],319 nM
same,GI50,[17],262 nM
same,GI50,[18],315 nM
same,GI50,[19],645 nM
same,GI50,[20],133 nM
same,GI50,[21],360 nM
same,GI50,[22],438 nM
same,GI50,[23],2040 nM
same,GI50,[24],1710 nM
same,GI50,[25],1740 nM
same,GI50,[26],1360 nM
same,GI50,[27],300 nM
same,GI50,[28],311 nM
same,GI50,[29],2610 nM
same,GI50,[30],581 nM
same,GI50,[31],364 nM
same,GI50,[32],425 nM
same,GI50,[33],626 nM
same,GI50,[34],262 nM
same,GI50,[35],579 nM
same,ΔTm,[36],6.7 °C
same,GI50,[37],325 nM
same,GI50,[38],752 nM
same,GI50,[39],2110 nM
same,GI50,[40],213 nM
same,GI50,[41],564 nM
same,GI50,[42],664 nM
same,GI50,[43],309 nM
same,GI50,[44],390 nM
same,GI50,[45],435 nM
